# Only some compounds are listed: those with a hit (about 4.6% of all), similar ones and a draw of the others.
# TAAR1 antag – human TAAR1 antagonism; hit rate 1.5% among 360,000; Q96RJ0; CHO RD-HGA16 TAAR1, Fluo-8 calcium fluorescence, antagonist; AID 624466; inhibition, % at 3 µM;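 active = inhibition above a per-plate cutoff, the mean inhibition of test compounds on that plate plus 3 SD, cut at about 49% in these data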;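 note: 0% = DMSO plus EC80 beta-PEA response and 100% = DMSO alone without agonist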
#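 test system = CHO RD-HGA16 cells bearing hTAAR1 | replication = singlicate | controls = DMSO-only wells and EC80 β-PEA-stimulated wells | reagent = EC80 β-phenethylamine stimulus | read-out basis = percent inhibition of PEA-evoked calcium signal, max/basal emission ratio | schedule = seeding 17-24 h prior, 75-min 37 °C, 30-min RT dye loading | signal = kinetic Fluo-8 calcium fluorescence measurement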
# GPR7 antagonist – antagonists of human GPR7 (neuropeptides B/W receptor 1) | GPR7-expressing cells, fluorescence antagonist assay | inhibition, % at 4.4 µM | hit rate 1.1% among 290,000 | P48145; in the data active = inhibition above about 16%, passing the limit was not always enough;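 note: cells stimulated with the agonist NPW; 0% = agonist with vehicle and 100% = vehicle without agonist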
# Target sequence (P48145 whole entry, looked up): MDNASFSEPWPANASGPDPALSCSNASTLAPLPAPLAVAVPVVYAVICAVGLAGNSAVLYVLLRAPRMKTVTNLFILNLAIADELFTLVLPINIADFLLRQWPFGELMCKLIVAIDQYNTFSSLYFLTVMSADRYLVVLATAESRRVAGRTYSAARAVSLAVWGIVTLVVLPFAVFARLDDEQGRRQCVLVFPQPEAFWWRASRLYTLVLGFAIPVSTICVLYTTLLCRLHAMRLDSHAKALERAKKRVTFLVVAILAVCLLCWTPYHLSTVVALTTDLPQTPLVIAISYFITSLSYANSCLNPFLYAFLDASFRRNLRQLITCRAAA
# TAAR1 agonist – agonists of human TAAR1 | CHO RD-HGA16 TAAR1, Fluo-8 calcium fluorescence; vehicle wells 0%, saturating PEA agonist 100% | Q96RJ0 | activation, % at 3 µM | AID 624467 | hit rate 0.99% among 360,000;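 active = activation above the mean activation of all test compounds in the run plus 3 SD, cut at about 38% in these data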
#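 Assay system: CHO-derived RD-HGA16 cells with stable Gα16 and human TAAR1; timing: 17-24 h seeding, 75 min 37 °C dye, 30 min RT; read-out: % activation from peak over basal fluorescence ratio, DMSO-to-PEA scaled; measured by: kinetic Fluo-8 calcium fluorescence; benchmarks: low control DMSO, high control PEA (EC100); doses: 3 µM single concentration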
# OX1R antag-1 – OX1R (human) antagonism | hit rate 1.8% among 330,000 | O43613 | inhibition, % at 6.6 µM | OX1R-expressing cells, FRET antagonist read-out; in the data active = inhibition mostly above about 38%, no sharp cut-off; inactive = mostly below about 40%;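 note: 0% = agonist challenge alone and 100% = reference antagonist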
# Target sequence (O43613 whole entry, looked up): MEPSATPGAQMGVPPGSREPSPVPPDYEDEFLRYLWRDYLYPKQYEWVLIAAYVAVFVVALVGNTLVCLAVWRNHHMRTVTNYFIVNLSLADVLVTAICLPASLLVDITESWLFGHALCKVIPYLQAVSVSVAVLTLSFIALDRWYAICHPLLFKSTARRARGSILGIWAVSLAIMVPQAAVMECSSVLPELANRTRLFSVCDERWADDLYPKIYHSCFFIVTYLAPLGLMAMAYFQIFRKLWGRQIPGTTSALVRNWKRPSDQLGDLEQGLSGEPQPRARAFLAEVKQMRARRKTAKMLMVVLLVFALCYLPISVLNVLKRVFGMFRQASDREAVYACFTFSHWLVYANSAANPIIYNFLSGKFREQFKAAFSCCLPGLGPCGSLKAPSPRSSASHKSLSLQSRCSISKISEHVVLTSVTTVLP
# OX1R antag-2 – antagonists of human orexin 1 receptor; CHO/OX1R cells, Fluo-8 calcium fluorescence, orexin A; hit rate 0.43% among 330,000; AID 434989; O43613; inhibition, % at 5 µM;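 active = inhibition above its plate's threshold, mean inhibition of all tested compounds on the plate plus 3 SD, cut at about 37% in these data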;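 note: 0% = orexin A challenge wells and 100% = SB-334867-A antagonist wells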
# CHO parental Ca – counter-screen for OX1R antagonists: effect in parental CHO cells; parental CHO-K1, ATP-induced calcium, Fluo-8 fluorescence; AID 463079; inhibition, % at 5.6 µM; hit rate 0.63% among 330,000;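 active = inhibition above that plate's mean sample inhibition plus 3 SD, cut at about 26% in these data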;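 note: 0% = ATP-challenged DMSO wells and 100% = DMSO wells without ATP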
#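 Material – parental CHO cells · Reagent – ATP stimulus · Compound – single nominal dose of 5.6 µM per compound · Detection – Fluo-8 fluorescence · Read-out basis – percent inhibition of calcium signal · Controls – ATP-challenged DMSO wells low, unchallenged DMSO wells high · Repeats – no replicates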
# TAAR1 ag confirm – human TAAR1 agonism, confirmed; shares compounds with TAAR1 agonist; CHO RD-HGA16 TAAR1, Fluo-8 calcium fluorescence; scaled: DMSO 0%, maximal phenethylamine 100%; activation, % at 3 µM; hit rate 82% among 2,400;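 active = activation above a cutoff set at the run's mean compound activation plus 3 SD, cut at about 39% in these data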
# Ga16 nonsel ag – counter-screen for TAAR1 agonists: nonselective agonists in parental cells; shares compounds with TAAR1 agonist; CHO-Ga16 parental, Fluo-8 calcium fluorescence; normalized to maximal ATP response, DMSO zero; activation, % at 3 µM; hit rate 50% among 2,400; AID 651787;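 active = activation above the run cutoff, the mean activation over all tested wells plus 3 SD, cut at about 12% in these data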;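 note: 0% = DMSO wells and 100% = maximal ATP response on the peak over basal ratio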
# TAAR1 desensitize – counter-screen for human TAAR1 agonists: agonists that desensitize TAAR1. inhibition, % at 3 µM. hit rate 46% among 2,400. CHO RD-HGA16 hTAAR1, Fluo-8 calcium, beta-PEA response inhibition. AID 651951. shares compounds with TAAR1 agonist;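 active = inhibition above the run cutoff, the mean inhibition of all test compounds plus 3 SD, cut at about 49% in these data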;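 note: beta-PEA stimulus applied at its EC80; loss of beta-PEA calcium signal after compound pretreatment read as receptor desensitization; 0% = DMSO with beta-PEA at EC80 and 100% = DMSO alone without agonist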
# Ga16 nonsel ant – nonselective Ga16 antagonist in TAAR1 agonist counter-screen. shares compounds with TAAR1 agonist. CHO-Ga16 ATP-induced calcium, Fluo-8 fluorescence. inhibition, % at 3 µM. hit rate 39% among 2,400. AID 651952;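 active = inhibition above the plate's mean compound inhibition plus 3 SD, computed per plate, cut at about 22% in these data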;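 note: 0% = EC80 ATP with DMSO and 100% = DMSO wells without ATP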
# * marks the source's active call; other numbers are inactive results; . = no result given.
SMILES,TAAR1 antag,GPR7 antagonist,TAAR1 agonist,OX1R antag-1,OX1R antag-2,CHO parental Ca,TAAR1 ag confirm,Ga16 nonsel ag,TAAR1 desensitize,Ga16 nonsel ant
CCCCC(=O)NC(=S)NNC(=O)CCc1ccccc1,19,-6,64*,14,6,-1,82*,62*,40,35*
O=C(Cc1n[nH]c(=O)[nH]c1=O)N/N=C/c1ccccc1O,.,-3,.,15,-9,-1,.,3,.,14
O=C(COC(=O)c1ccc(Br)o1)NCCNC(=O)COC(=O)c1ccc(Br)o1,-13,.,6,21,-23,-6,.,.,.,.
O=C(CCC(=O)N/N=C/c1ccccc1O)NCc1ccccc1,20,-10,42*,20,-15,-5,57*,0,35,4
O=C(Nc1ccncc1)Nc1cccc(Cl)c1,34,10,59*,6,4,23,86*,16*,52*,19
O=C(NCCc1ccccc1)c1cnc2n(c1=O)CCS2,.,-6,.,15,-5,-7,.,5,.,2
CC(O)[C@H]1CC[C@H]2[C@@H]3CC[C@H]4C[C@H](O)CC[C@]4(C)[C@H]3[C@H](O)C[C@]12C (some centres not stated),1,.,14,13,3,-11,.,.,.,.
CCn1c(=O)c(C(=O)NNC(=O)c2ccccc2F)c(O)c2ccccc21,52*,2,102*,13,-10,-16,99*,89*,56*,60*
CCOc1ccc(CC(=NCCc2ccccc2)C2=C(O)CC(C)(C)CC2=O)cc1OCC,87*,-11,81*,-6,-27,-13,88*,3,79*,10
CC(C)c1cccc(-c2ccc3c(c2)S(=O)(=O)c2cccc(C(=O)NCc4ccccc4Cl)c2C3=O)c1,.,.,.,5,-9,-17,.,.,.,.
C=C1C(=O)c2sccc2C(c2ccc(OC)c(OC)c2)C1COC(C)=O (configuration not stated),-4,.,7,.,.,.,.,.,.,.
COc1cc(N2C(=O)C=CC2=O)ccc1N1C(=O)C=CC1=O,-3,.,8,.,.,.,.,.,.,.
COc1cc(/C=C/C(=O)OCC(=O)Nc2ccc(S(N)(=O)=O)cc2)ccc1O,-14,-6,1,13,8,15,.,.,.,.
CCOC(=O)c1cnc(-c2ccccc2)nc1Oc1cccc(Cl)c1,-3,-3,18,14,-20,-2,.,.,.,.
O=C1NC[C@@H](CCCCN2C[C@H](Cc3ccc(O)cc3)N(CCC3CCCCC3)C(=O)C2=O)N(CCC2CCCCC2)C1=O,-15,.,3,.,.,.,.,.,.,.
Cc1ccc(S(=O)(=O)NCc2ccc3c(c2)OCO3)cc1,-18,.,0,.,.,.,.,.,.,.
Cn1cnnc1SCC(=O)Nc1ccc2nc(SCc3ccccc3)sc2c1,2,25,44*,29,-34,-34,48*,21*,24,25*
Cc1cccn2c(CNCC3OCCc4ccccc43)c(C(=O)N3CCCCC3)nc12 (configuration not stated),45,-21,69*,7,-37,-22,74*,6,61*,19
CCc1nc2ccc(C(=O)NCCCN3CCCC3=O)cn2c1N(C)C(=O)C1CCCCC1,-11,.,0,.,.,.,.,.,.,.
O=C(Nc1ccc(Cn2ccnc2)cc1)c1cccc(C(F)(F)F)c1,31,4,42*,.,.,.,57*,0,36,10
C[n+]1cccc(NC(=O)c2ccccc2)c1,-13,.,2,.,.,.,.,.,.,.
Cc1ccc(C(=O)N/N=C/c2ccc(OC(=O)c3ccccc3Cl)cc2)cn1,47,9,16,16,8,7,.,.,.,.
O=[N+]([O-])c1cccnc1N1CCOCC1,10,0,5,10,6,0,.,.,.,.
O=C(NNC(=S)NC(=O)c1ccccc1)c1ccc([N+](=O)[O-])cc1,27,4,64*,4,-10,-3,70*,46*,19,22*
Cc1c(C(=O)N2CCc3ccccc3C2)oc2ccc(S(=O)(=O)N3CC(C)CC(C)C3)cc12 (configuration not stated),.,2,.,18,-20,-27,.,3,.,4
SMILES,TAAR1 antag,GPR7 antagonist,TAAR1 agonist,OX1R antag-1,OX1R antag-2,CHO parental Ca,TAAR1 ag confirm,Ga16 nonsel ag,TAAR1 desensitize,Ga16 nonsel ant
CCOc1ccc(NC(=O)N2CCC(c3ccc(C)cc3)C2)cc1 (configuration not stated),38,-4,51*,13,-7,-8,7,4,11,10
O=C(CCc1ccccc1)NNC(=S)NC(=O)c1ccccc1,17,-3,88*,-3,-2,-2,75*,56*,34,25*
CCn1nc(NS(=O)(=O)c2ccc(NC(C)=O)cc2)c2cc3cc(C)ccc3nc21,1,-2,-1,19,-22,-10,.,.,.,.
O=c1c2ccccc2sn1-c1ccccc1,50*,-4,55*,46,20,48*,38*,27*,29,32*
O=C1CC(O)(C(F)(F)F)Oc2c1ccc1ccccc21 (configuration not stated),46,3,76*,35,-4,6,75*,70*,46,39*
O=C(C1COc2ccccc2O1)N1CCCCC1 (configuration not stated),-1,.,1,8,1,-6,.,.,.,.
O=C(CSc1nc2ccccc2c(=O)n1Cc1ccccc1)NCc1ccco1,79*,-5,75*,3,-5,-3,78*,47*,65*,38*
Cn1c(CS/C(N)=N/N=C/c2ccccc2)c(Br)c(=O)n1-c1ccccc1,-14,-12,44*,12,-18,-13,46*,6,-4,1
CCN(CC(=O)Nc1ccc2c(c1)OCCO2)C(=O)COc1ccc(C(C)=O)cc1,-27,.,4,.,.,.,.,.,.,.
CCn1ccnc1CN(C)Cc1nc(-c2ccc(C(=O)OC)cc2)no1,-7,-17,5,19,-21,-10,.,.,.,.
COC(=O)CNc1nc(Cl)nc(Nc2ccc(Cl)cc2)n1,8,1,5,5,-9,-8,.,.,.,.
CC(C)(C)CN1CCNC(=O)C1CC(=O)NCCc1ccccc1F (configuration not stated),.,6,.,20,-30,-36,.,2,.,5

# Source: PubChem BioAssay
